Data on three compounds can be found in ChEMBL document CHEMBL1146201, “Comparison of a SYBR green I-based assay with a histidine-rich protein II enzyme-linked immunosorbent assay for in vitro antimalarial drug efficacy testing and application to clinical isolates” (Antimicrob Agents Chemother, 2007).

By IC50 is commonly meant the midpoint of a concentration-inhibition curve. Broadly, the IC90 is the concentration needed for an effect of 90%.

Type in all cases: functional, organism-based
In assay [1] the test system is Plasmodium falciparum. Put plainly: Growth inhibition after 72 hrs of Plasmodium falciparum D6 by SYBR green I assay. As to conditions: D6, 72 h. Summed up:
(§1)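 Cultures were set up as for the ELISA arm: 0.5% parasitemia, 2% hematocrit, 72 h at 37°C, 5% O2/5% CO2/90% N2, twofold drug dilutions in duplicate. Plates were frozen at −80°C and thawed 2 h. 100 μl culture was mixed with an equal volume of SYBR green I in lysis buffer (Tris 20 mM pH 7.5, EDTA, saponin, Triton X-100), then held 1 h at RT. Fluorescence was read at 485/535 nm, with an uninfected-RBC background control. IC50/IC90 were derived by nonlinear fitting.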

In assay [2] the test system is Plasmodium falciparum. Put plainly: Growth inhibition after 72 hrs of Plasmodium falciparum 3D7 by SYBR green assay. The conditions noted are these: 3D7, 72 h. Summed up: as §1
Assay [3] relates to Plasmodium falciparum. As to the kind of experiment: Growth inhibition after 72 hrs of Plasmodium falciparum W2 by HRPII ELISA. As to conditions: W2, 72 h. Summed up: (§2)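 Ring-stage cultures (≥70% rings) diluted to 0.5% parasitemia, 2% hematocrit, in RPMI with Albumax I or 10% human serum. Incubated 72 h at 37°C under 5% O2/5% CO2/90% N2 in plates predosed in duplicate with twofold dilutions (chloroquine 3.8–242 nM, quinine 10.8–346 nM, mefloquine 1.1–37.7 nM). Plates were then frozen and thawed. Lysate was assayed by HRPII capture ELISA (IgM capture, HRP detector), A450. IC50/IC90 were derived by nonlinear fitting.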
Background: An ELISA detects its analyte on a solid surface through an enzyme-linked reagent.

Assay [4] concerns Plasmodium falciparum. As to the kind of experiment: Growth inhibition after 72 hrs of Plasmodium falciparum D6 by HRPII ELISA. As to conditions: D6, 72 h. The method in brief: as §2
In assay [5] the test system is Plasmodium falciparum. Put plainly: Growth inhibition after 72 hrs of Plasmodium falciparum W2 by SYBR green I assay. The conditions noted are these: W2, 72 h. Summed up: as §1
Assay [6] has as its system Plasmodium falciparum. As to the kind of experiment: Growth inhibition after 72 hrs of Plasmodium falciparum 3D7 by HRPII ELISA. The conditions noted are these: 3D7, 72 h. The method in brief: as §2

Structures can show the parent of a compound that is named as a salt.

As to `C=CC1CN2CC[C@H]1C[C@H]2[C@H](O)c1ccnc2ccc(OC)cc12` (single isomer, unassigned) [QUININE HYDROCHLORIDE], the IC50 in assay [1] worked out at 6.6 nM; in assay [2] it was 6.9 nM; in assay [3] it was 15.1 nM; in assay [4], 6.7 nM; in assay [5], 22.2 nM; in assay [6], 5.9 nM. The IC90 in assay [1] turned out to be 12.4 nM; in assay [2], 63.7 nM; in assay [3] it was 128 nM; in assay [4] it was 13.2 nM; in assay [5] (read-out: IC90) it was 116 nM; in assay [6], 42.6 nM.
Take `CCN(CC)CCCC(C)Nc1ccnc2cc(Cl)ccc12` (configuration not stated) [CHLOROQUINE PHOSPHATE]: the IC90 in assay [1] came to 16.1 nM; in assay [2], 26.4 nM; in assay [3], 129 nM; in assay [4], 15.8 nM; in assay [5] it was 125 nM; in assay [6], 33.2 nM.
For the compound `O[C@@H](c1cc(C(F)(F)F)nc2c(C(F)(F)F)cccc12)[C@H]1CCCCN1` [MEFLOQUINE HYDROCHLORIDE], the IC50 worked out at 6.4 nM in assay [1], 9.4 nM in assay [2], 1.9 nM in assay [3] and 8.4 nM in assay [6]. For the same compound, the IC90 is 23.3 nM in assay [1]; 29.8 nM in assay [2]; 8 nM in assay [3]; 12.2 nM in assay [5] (read-out: IC90); 25.6 nM in assay [6].
